A short description of test [1]: HUVEC growth inhibition – cell-based, human, primary screen (AID 575;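 active means viability at or below 30% in both replicate assays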;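 further: 100% = median of untreated cell wells with 0.1% DMSO on each plate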). Particulars: HUVEC proliferation, CellTiter-Glo luminescence, 72 h; at 10 µM; stronger effect = lower value. The method in brief:
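System – primary HUVEC, no more than 12 passages · Medium – Low-serum (2% FBS) EBM, supplemented · Times – 72 h exposure, 37 °C, 5% CO2, 30 min RT equilibration · Measured by – luminescent ATP assay · Read-out – % viability relative to median vehicle-well signal on each plate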

Test [2] can be described thus: growth inhibitors of H69AR lung tumor, primary screen, human, duplicate replicates (AID 580;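 active means viability at or under a set limit in both replicates, limit being median viability minus 3 SD, cut at about 48% in these data, passing the limit was not always enough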;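 further: 100% = mean luminescence of untreated wells and 0% = no signal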). The conditions noted are these: H69AR lung tumor cells viability, ATP luminescence, 72 h; at 10 µM; stronger effect = lower value.
The nature of test [3]: reversal of MRP1-mediated doxorubicin resistance, pilot screen, H69AR cells, doxorubicin co-treatment (AID 601;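 active means viability loss from added drug above about 55%, and viability with drug at most 40%, in both replicates, limit read from the data, passing the limit was not always enough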). The conditions noted are these: CellTiter-Glo, 72 h, at 10 µM; for differential viability (reversal): stronger effect = higher value.
The nature of test [4]: 384-well plate pilot, post-Golgi transport modulator project, inhibition of yeast transport mutant growth (AID 636; in the data active means inhibition above about 31%). The conditions noted are these: absorbance 615 nm, about 18 h, stronger effect = higher value.
Test [5] is described as follows: growth suppression of yeast trafficking mutant, preliminary HTS, modulators of trafficking downstream of Golgi apparatus project, 1536-format plate, OD 615 nm (AID 637). The conditions noted are these: yeast transport mutant growth, absorbance 615 nm, 18 h; stronger effect = higher value.
[6] abbreviates: H69AR cells + 2 uM doxorubicin, measured here: viability with 2 uM doxorubicin, stronger effect = lower value.
The mark [7] stands for this setting: H69AR cells, compound alone cytotoxicity.

SMILES strings stand for the structures. The source made the active and inactive calls. Unless noted, no stated cut-off is given here; in the data, active means inhibition above about 30%; inactive means the rest.

For orientation: viability means a read-out of living cells in per cent, often relative to untreated cells. The term inhibition denotes the relative decrease from the control value, in per cent.

On to `Brc1ccc(-c2nnc3sc(CN4CCC5(CC4)OCCO5)cn23)cc1`, for which the viability in test [1] is 113% (inactive); in test [2], 95.9% (inactive); in test [3] (setting [6]), 88.1%; in test [3] (setting [7]), 95.9%. Also, the differential viability (reversal) in test [3] (H69AR cells + 2 uM doxorubicin) was 7.72% (inactive). Further, the inhibition is -2.08% (inactive) in test [4] and -2.22% (inactive) in test [5].
`Nc1nc(SCc2ccc(Cl)cc2Cl)n[nH]1`: the viability in test [1] is 85.8% (inactive); in test [2] it was 92.5% (inactive); in test [3] (setting [6]), 88.3%; in test [3] (setting [7]), 92.5%. Besides, the differential viability (reversal) in test [3] (H69AR cells + 2 uM doxorubicin) is 4.17% (inactive). Further, the figures for the inhibition in test [4] and in test [5] were -7.47% (inactive) and 0.79% (inactive), respectively.
With `CCn1c(Cc2ccccc2)nnc1SCC(=O)Nc1nc2ccccc2s1`, the viability was 87.9% (inactive) in test [1], 104% (inactive) in test [2], 99.9% in test [3] (setting [6]) and 104% in test [3] (setting [7]). In addition, the differential viability (reversal) in test [3] (H69AR cells + 2 uM doxorubicin) is 4.48% (inactive). The inhibition is -3.03% (inactive) in test [4] and 6.51% (inactive) in test [5].
For the molecule `COc1ccccc1CN(Cc1nc2ccccc2c(=O)[nH]1)C(=O)Nc1ccccc1`, the viability in test [1] was 89.4% (inactive); in test [2], 86.6% (inactive); in test [3] (setting [6]), 89.9%; in test [3] (setting [7]), 86.6%. Also, in test [3] (H69AR cells + 2 uM doxorubicin), the differential viability (reversal) is -3.29% (inactive). The inhibition in test [4] is -4.61% (inactive); in test [5] it was -4.13% (inactive).
As to `CCOc1ccc(CNc2ccc3c(c2)ncn3C)cc1`, the viability in test [1] is 106% (inactive); in test [2] it was 93.2% (inactive); in test [3] (setting [6]) it was 89.5%; in test [3] (setting [7]), 93.2%. Besides, in test [3] (H69AR cells + 2 uM doxorubicin), the differential viability (reversal) is 3.64% (inactive). In addition, the inhibition was -3.73% (inactive) in test [4] and -6.83% (inactive) in test [5].
With `O=C(c1ccc2c(c1)OCO2)N1CCNc2ccccc2C1`, the viability in test [1] is 90.4% (inactive); in test [2], 99.6% (inactive); in test [3] (setting [6]), 87.7%; in test [3] (setting [7]) it was 99.6%. The differential viability (reversal) in test [3] (H69AR cells + 2 uM doxorubicin) was 11.9% (inactive). Also, the inhibition in test [4] was 0.65% (inactive); in test [5] it was 3.17% (inactive).
As to `COC(=O)c1[nH]c2ccc(C)cc2c1NC(=O)CN1CCCc2ccccc21`, the viability was 48.2% (inactive) in test [1], 67.6% (inactive) in test [2], 83.2% in test [3] (setting [6]) and 67.6% in test [3] (setting [7]). In addition, the differential viability (reversal) in test [3] (H69AR cells + 2 uM doxorubicin) is -15.6% (inactive). Also, the inhibition was -5.73% (inactive) in test [4] and 0.79% (inactive) in test [5].
Turning to `O=C(Cn1c(=O)[nH]c2ccsc2c1=O)N1CCN(c2ccc(F)cc2)CC1`, the viability in test [1] is 91% (inactive); in test [2], 87.2% (inactive); in test [3] (setting [6]), 86%; in test [3] (setting [7]) it was 87.2%. In test [3] (H69AR cells + 2 uM doxorubicin), the differential viability (reversal) is 1.24% (inactive). In addition, the results for the inhibition in test [4] and in test [5] were -1.84% (inactive) and 4.6% (inactive), respectively.
`O=C(NCc1ccco1)c1noc2c1CCCCC2`: the viability is 96.4% (inactive) in test [1], 78.4% (inactive) in test [2], 72.6% in test [3] (setting [6]) and 78.4% in test [3] (setting [7]). For the same molecule, in test [3] (H69AR cells + 2 uM doxorubicin), the differential viability (reversal) was 5.79% (inactive). Moreover, the values for the inhibition in test [4] and in test [5] were -3.64% (inactive) and -0.95% (inactive), respectively.
Take `Nc1nc(Nc2cccc3ccccc23)nc(C2CCCC2=O)n1` (configuration not stated): the viability in test [1] was 89.7% (inactive); in test [2], 18% (active); in test [3] (setting [6]), 17.5%; in test [3] (setting [7]), 18%. The differential viability (reversal) in test [3] (H69AR cells + 2 uM doxorubicin) is 0.545% (inactive). Besides, the inhibition in test [4] was -4.46% (inactive); in test [5], 3.45% (inactive).
On to `CCOC(=O)CSc1nnc(CNC(=O)c2ccc(OC)c(OC)c2)n1C`, for which the viability in test [1] was 107% (inactive); in test [2], 95.7% (inactive); in test [3] (setting [6]), 97.8%; in test [3] (setting [7]) it was 95.7%. Moreover, the differential viability (reversal) in test [3] (H69AR cells + 2 uM doxorubicin) is -2.17% (inactive). In addition, the inhibition in test [4] was -1.82% (inactive); in test [5], -2.54% (inactive).
With `COc1ccc(OC)c(-c2nc3c(C)n[nH]c(=O)c3[nH]2)c1`, the viability is 79.1% (inactive) in test [1], 69.5% (inactive) in test [2], 90.7% in test [3] (setting [6]) and 69.5% in test [3] (setting [7]). The differential viability (reversal) in test [3] (H69AR cells + 2 uM doxorubicin) was -21.3% (inactive). Also, the values for the inhibition in test [4] and in test [5] were -6.13% (inactive) and -0.95% (inactive), respectively.
With `Cc1ccc(Nc2cc(C)nc3nnnn23)cc1`, the viability in test [1] is 78.5% (inactive); in test [2], 93.4% (inactive); in test [3] (setting [6]), 85.1%; in test [3] (setting [7]) it was 93.4%. In addition, in test [3] (H69AR cells + 2 uM doxorubicin), the differential viability (reversal) was 8.3% (inactive). The inhibition in test [4] is -5.06% (inactive); in test [5], -2.06% (inactive).
On to `COc1ccc(CCN2C(=O)C3C4C=CC(C4)C3C2=O)cc1OC` (configuration not stated), for which the viability is 97.7% (inactive) in test [1], 99.8% (inactive) in test [2], 94.8% in test [3] (setting [6]) and 99.8% in test [3] (setting [7]). The differential viability (reversal) in test [3] (H69AR cells + 2 uM doxorubicin) was 5.05% (inactive). For the same molecule, the inhibition in test [4] was -6.71% (inactive); in test [5], -4.44% (inactive).
In the case of `O=C(Nc1ncnc2sc3c(c12)CCCCC3)c1ccco1`, the viability in test [1] was 91.5% (inactive); in test [2], 73.8% (inactive); in test [3] (setting [6]) it was 74.5%; in test [3] (setting [7]), 73.8%. In addition, the differential viability (reversal) in test [3] (H69AR cells + 2 uM doxorubicin) is -0.73% (inactive). In addition, the inhibition in test [4] is -2.08% (inactive); in test [5] it was 3.65% (inactive).
Regarding `CCCN(CCC)c1nc2ccccc2n2c(C)nnc12`, the viability in test [1] is 85.3% (inactive); in test [2], 81.1% (inactive); in test [3] (setting [6]) it was 85.8%; in test [3] (setting [7]), 81.1%. In addition, the differential viability (reversal) in test [3] (H69AR cells + 2 uM doxorubicin) was -4.65% (inactive). Also, the inhibition in test [4] is -1.45% (inactive); in test [5], 8.1% (inactive).
Turning to `COc1ccccc1NC(=O)N1c2ccc(F)cc2CCC1C` (configuration not stated), the viability in test [1] is 83.3% (inactive); in test [2], 99% (inactive); in test [3] (setting [6]), 84%; in test [3] (setting [7]), 99%. Besides, in test [3] (H69AR cells + 2 uM doxorubicin), the differential viability (reversal) was 15% (inactive). The inhibition is -2.47% (inactive) in test [4] and 3.02% (inactive) in test [5].
With `CCn1c(C)nc2cc(C(=O)OC(C(F)(F)C(F)F)C(F)(F)C(F)F)ccc21`, the viability is 58.4% (inactive) in test [1], 79.2% (inactive) in test [2], 79.1% in test [3] (setting [6]) and 79.2% in test [3] (setting [7]). Moreover, the differential viability (reversal) in test [3] (H69AR cells + 2 uM doxorubicin) was 0.115% (inactive). The inhibition in test [4] was -2.47% (inactive); in test [5], 3.97% (inactive).
`COc1ccc(C(=O)N2CCN(C(=O)c3ccco3)CC2)cc1OC`: the viability is 87.2% (inactive) in test [1], 95.9% (inactive) in test [2], 91.1% in test [3] (setting [6]) and 95.9% in test [3] (setting [7]). For the same molecule, the differential viability (reversal) in test [3] (H69AR cells + 2 uM doxorubicin) was 4.87% (inactive). For the same molecule, the inhibition was -5.73% (inactive) in test [4] and 0.32% (inactive) in test [5].
Regarding `Nc1nc2ccccc2n1/N=C/c1ccc(Br)cc1`, the viability was 72.4% (inactive) in test [1], 86.8% (inactive) in test [2], 82.8% in test [3] (setting [6]) and 86.8% in test [3] (setting [7]). Also, the differential viability (reversal) in test [3] (H69AR cells + 2 uM doxorubicin) was 4.02% (inactive). In addition, the inhibition in test [4] was -3.95% (inactive); in test [5], 8.57% (inactive).
As to `Cc1nn(C)c(C)c1NC(=O)CCSc1nc(-c2ccco2)cc(C(F)(F)F)n1`, the viability in test [1] is 93% (inactive); in test [2], 98.8% (inactive); in test [3] (setting [6]) it was 95%; in test [3] (setting [7]), 98.8%. Moreover, the differential viability (reversal) in test [3] (H69AR cells + 2 uM doxorubicin) was 3.76% (inactive). Further, the results for the inhibition in test [4] and in test [5] were -2.93% (inactive) and 4.44% (inactive), respectively.

(Values after PubChem BioAssay.)
